Calls of active or inactive are those of the source. The rule behind the calls is not given here.
System: not listed separately
Test: Cytotoxicity against mouse RAW264.7 cells assessed as cell viability at 30 uM after 18 hrs by MTT assay
Assay type: cell-based
Details: read-out: Activity
How it was run: (§1)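 MTT viability assay. RAW264.7 cells seeded at 1.0 × 10^5 cells/well; after 6 h, nonadherent cells were washed off. Adherent cells were cultured with test compound for 18 h. MTT (5 mg/mL in PBS) was added for 2 h at 37 °C. Formazan was dissolved in isopropanol with 0.04 M HCl and OD read at 570 nm (reference 655 nm).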

| SMILES | viability at 18 h, 30 µM |
| --- | --- |
| CCCC(=O)c1c(O)c(CC=C(C)C)c2oc(=O)cc([C@@H](O)CC)c2c1O [KAYEASSAMIN E] | 42.2% |
| CCCC(=O)c1c(O)c(C/C=C(\C)CCC=C(C)C)c(O)c2c([C@H](CC)OC(C)=O)cc(=O)oc12 [MAMMEASIN A] | 10.2% |
| CCC(C)C(=O)c1c(O)c(C/C=C(\C)CCC=C(C)C)c(O)c2c([C@H](CC)OC(C)=O)cc(=O)oc12 (stereo partly drawn) [SURANGIN B] | 18.1% |
| CC(C)=CCc1c(O)c(C(=O)C(C)C)c(O)c2c(-c3ccccc3)cc(=O)oc12 [MESUOL] | 10.1% |
| Oc1ccc(-c2nc(-c3ccncc3)c(-c3ccc(F)cc3)[nH]2)cc1 [SB-202190] | 81.4% |

System: RAW264.7
Test: Inhibition of SAPK/JNK phosphorylation in LPS-induced mouse RAW264.7 cells at 1 to 30 uM incubated for 10 mins prior to LPS-challenge measured after 30 mins by Western blot analysis
Assay type: cell-based
Details: not given
How it was run: (§2)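 RAW264.7 cells (5.0 × 10^6/well) adhered for 6 h. Compound was added for 10 min, then LPS (final 10 µg/mL) for 30 min. BCA-normalized lysates, 25 µg/lane, were run on 10% SDS–PAGE and transferred to PVDF. Phospho-proteins (p-JNK, p-p38, p-STAT1 Ser727) were blocked in Blocking One-P, others (NF-κB p65) in Blocking One. Primary antibodies 1:1000 for 1 h at rt; detection by ECL.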

| SMILES | inhibition |
| --- | --- |
| CCCC(=O)c1c(O)c(C/C=C(\C)CCC=C(C)C)c(O)c2c([C@H](CC)OC(C)=O)cc(=O)oc12 [MAMMEASIN A] | inactive |
| CC(C)=CCc1c(O)c(C(=O)C(C)C)c(O)c2c(-c3ccccc3)cc(=O)oc12 [MESUOL] | inactive |

System: RAW264.7
Test: Antiinflammatory activity in mouse RAW264.7 cells assessed as inhibition of LPS-induced NO production at 3 uM incubated for 10 mins prior to LPS-challenge measured after 18 hrs by Griess method relative to control
Details: not given

| SMILES | inhibition at 3 µM |
| --- | --- |
| CCCC(=O)c1c(O)c(CC=C(C)C)c2oc(=O)cc([C@@H](O)CC)c2c1O [KAYEASSAMIN E] | 38.8% |
| CCCC(=O)c1c(O)c(C/C=C(\C)CCC=C(C)C)c(O)c2c([C@H](CC)OC(C)=O)cc(=O)oc12 [MAMMEASIN A] | 72.9% |
| CCC(C)C(=O)c1c(O)c(C/C=C(\C)CCC=C(C)C)c(O)c2c([C@H](CC)OC(C)=O)cc(=O)oc12 (stereo partly drawn) [SURANGIN B] | 35.7% |
| CC(C)=CCc1c(O)c(C(=O)C(C)C)c(O)c2c(-c3ccccc3)cc(=O)oc12 [MESUOL] | 83.4% |

System: not listed separately
Test: Cytotoxicity against mouse RAW264.7 cells assessed as cell viability at 3 uM after 18 hrs by MTT assay
Assay type: cell-based
Details: read-out: Activity
How it was run: as §1

| SMILES | viability at 18 h, 3 µM |
| --- | --- |
| CCCC(=O)c1c(O)c(C/C=C(\C)CCC=C(C)C)c(O)c2c([C@H](CC)OC(C)=O)cc(=O)oc12 [MAMMEASIN A] | 56.4% |
| CCC(C)C(=O)c1c(O)c(C/C=C(\C)CCC=C(C)C)c(O)c2c([C@H](CC)OC(C)=O)cc(=O)oc12 (stereo partly drawn) [SURANGIN B] | 67.1% |
| CC(C)=CCc1c(O)c(C(=O)C(C)C)c(O)c2c(-c3ccccc3)cc(=O)oc12 [MESUOL] | 57.2% |

System: RAW264.7
Test: Antiinflammatory activity in mouse RAW264.7 cells assessed as inhibition of LPS-induced NO production at 30 uM incubated for 10 mins prior to LPS-challenge measured after 18 hrs by Griess method relative to control
Assay type: functional
Details: not given
How it was run: (§3)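 RAW264.7 cells (DMEM, 10% FBS, 37 °C, 5% CO2) seeded at 2.5 × 10^5 cells/well. After 6 h, nonadherent cells were washed off. Adherent cells were exposed to test compound for 10 min, then to LPS (E. coli 055:B5, final 10 µg/mL) for 18 h. Supernatant nitrite was measured by Griess reaction. Inhibition % = (A−B)/(A−C)×100, with C as the no-LPS control. IC50 was read graphically; N = 4, mean ± SEM. CAPE was the reference.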

| SMILES | inhibition at 30 µM |
| --- | --- |
| CCCC(=O)c1c(O)c(CC=C(C)C)c2oc(=O)cc([C@@H](O)CC)c2c1O [KAYEASSAMIN E] | 63.8% |
| CCCC(=O)c1c(O)c(C/C=C(\C)CCC=C(C)C)c(O)c2c([C@H](CC)OC(C)=O)cc(=O)oc12 [MAMMEASIN A] | 92% |
| CCC(C)C(=O)c1c(O)c(C/C=C(\C)CCC=C(C)C)c(O)c2c([C@H](CC)OC(C)=O)cc(=O)oc12 (stereo partly drawn) [SURANGIN B] | 91.1% |
| CC(C)=CCc1c(O)c(C(=O)C(C)C)c(O)c2c(-c3ccccc3)cc(=O)oc12 [MESUOL] | 103% |
| Oc1ccc(-c2nc(-c3ccncc3)c(-c3ccc(F)cc3)[nH]2)cc1 [SB-202190] | 70.2% |

Molecular target: MAP kinase p38 (Mus musculus) (UniProt P47811+O08911+Q9WUI1+Q9Z1B7)
Test: Inhibition of p38 phosphorylation in LPS-induced mouse RAW264.7 cells at 1 to 30 uM incubated for 10 mins prior to LPS-challenge measured after 30 mins by Western blot analysis
Assay type: cell-based
Details: not given
How it was run: as §2

| inhibition | SMILES |
| --- | --- |
| inactive | CCCC(=O)c1c(O)c(C/C=C(\C)CCC=C(C)C)c(O)c2c([C@H](CC)OC(C)=O)cc(=O)oc12 [MAMMEASIN A] |
| inactive | CC(C)=CCc1c(O)c(C(=O)C(C)C)c(O)c2c(-c3ccccc3)cc(=O)oc12 [MESUOL] |

Molecular target: T1, Signal transducer and activator of transcription 1 (Mus musculus) (UniProt P42225)
T1 sequence (whole entry): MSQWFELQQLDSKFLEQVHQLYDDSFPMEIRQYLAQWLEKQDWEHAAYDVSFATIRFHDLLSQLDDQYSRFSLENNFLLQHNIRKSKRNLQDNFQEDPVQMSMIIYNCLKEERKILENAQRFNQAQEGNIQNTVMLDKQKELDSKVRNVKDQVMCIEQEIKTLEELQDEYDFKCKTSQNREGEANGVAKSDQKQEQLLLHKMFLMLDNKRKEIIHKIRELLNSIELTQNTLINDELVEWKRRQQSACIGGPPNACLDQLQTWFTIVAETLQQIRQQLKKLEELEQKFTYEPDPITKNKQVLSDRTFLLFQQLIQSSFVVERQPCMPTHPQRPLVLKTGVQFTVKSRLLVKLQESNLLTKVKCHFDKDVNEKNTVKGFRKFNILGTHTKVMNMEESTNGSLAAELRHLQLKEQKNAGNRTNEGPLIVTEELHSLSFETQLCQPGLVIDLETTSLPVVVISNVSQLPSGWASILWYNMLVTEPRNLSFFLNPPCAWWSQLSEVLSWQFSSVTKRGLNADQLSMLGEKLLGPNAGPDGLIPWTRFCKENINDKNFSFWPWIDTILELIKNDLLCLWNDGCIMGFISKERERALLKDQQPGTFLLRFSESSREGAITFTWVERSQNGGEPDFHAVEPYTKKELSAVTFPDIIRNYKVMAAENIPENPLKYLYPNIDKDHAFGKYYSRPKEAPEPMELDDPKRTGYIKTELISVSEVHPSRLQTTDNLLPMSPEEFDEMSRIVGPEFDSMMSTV
Test: Inhibition of STAT1 phosphorylation in LPS-induced mouse RAW264.7 cells incubated for 10 mins prior to LPS-challenge measured after 30 mins by Western blot analysis
Assay type: cell-based
Details: not given
How it was run: as §2

| inhibition | SMILES |
| --- | --- |
| Dose-dependent effect | CCCC(=O)c1c(O)c(C/C=C(\C)CCC=C(C)C)c(O)c2c([C@H](CC)OC(C)=O)cc(=O)oc12 [MAMMEASIN A] |
| Dose-dependent effect | CC(C)=CCc1c(O)c(C(=O)C(C)C)c(O)c2c(-c3ccccc3)cc(=O)oc12 [MESUOL] |

System: RAW264.7
Test: Antiinflammatory activity in mouse RAW264.7 cells assessed as inhibition of LPS-induced NO production at 1 uM incubated for 10 mins prior to LPS-challenge measured after 18 hrs by Griess method relative to control
Assay type: functional
Details: not given
How it was run: as §3

| SMILES | inhibition at 1 µM |
| --- | --- |
| CCCC(=O)c1c(O)c(CC=C(C)C)c2oc(=O)cc([C@@H](O)CC)c2c1O [KAYEASSAMIN E] | 38.7% |
| CCCC(=O)c1c(O)c(C/C=C(\C)CCC=C(C)C)c(O)c2c([C@H](CC)OC(C)=O)cc(=O)oc12 [MAMMEASIN A] | 27.5% |
| CCC(C)C(=O)c1c(O)c(C/C=C(\C)CCC=C(C)C)c(O)c2c([C@H](CC)OC(C)=O)cc(=O)oc12 (stereo partly drawn) [SURANGIN B] | 8.5% |
| CC(C)=CCc1c(O)c(C(=O)C(C)C)c(O)c2c(-c3ccccc3)cc(=O)oc12 [MESUOL] | 33.7% |

System: RAW264.7
Test: Antiinflammatory activity in mouse RAW264.7 cells assessed as inhibition of LPS-induced NO production at 10 uM incubated for 10 mins prior to LPS-challenge measured after 18 hrs by Griess method relative to control
Assay type: functional
Details: not given
How it was run: as §3

| SMILES | inhibition at 10 µM |
| --- | --- |
| CCCC(=O)c1c(O)c(CC=C(C)C)c2oc(=O)cc([C@@H](O)CC)c2c1O [KAYEASSAMIN E] | 67.1% |
| CCCC(=O)c1c(O)c(C/C=C(\C)CCC=C(C)C)c(O)c2c([C@H](CC)OC(C)=O)cc(=O)oc12 [MAMMEASIN A] | 88.1% |
| CCC(C)C(=O)c1c(O)c(C/C=C(\C)CCC=C(C)C)c(O)c2c([C@H](CC)OC(C)=O)cc(=O)oc12 (stereo partly drawn) [SURANGIN B] | 74.3% |
| CC(C)=CCc1c(O)c(C(=O)C(C)C)c(O)c2c(-c3ccccc3)cc(=O)oc12 [MESUOL] | 89.4% |
| Oc1ccc(-c2nc(-c3ccncc3)c(-c3ccc(F)cc3)[nH]2)cc1 [SB-202190] | 36.8% |

System: RAW264.7
Test: Antiinflammatory activity in mouse RAW264.7 cells assessed as inhibition of LPS-induced iNOS expression at 1 to 30 uM incubated for 10 mins prior to LPS-challenge measured after 12 hrs by Western blot analysis
Assay type: functional, cell-based
Details: not given
How it was run: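 RAW264.7 cells (5.0 × 10^6/well, 6-well) adhered for 6 h. Compound was added for 10 min, then LPS (final 10 µg/mL) for 12 h. Lysates were sonicated and normalized by BCA. 50 µg protein/lane was run on 10% SDS–PAGE and transferred to PVDF. Blots were probed for iNOS and β-actin (primary 1:1000, HRP secondary 1:5000) and detected by ECL.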

| SMILES | inhibition |
| --- | --- |
| CCCC(=O)c1c(O)c(C/C=C(\C)CCC=C(C)C)c(O)c2c([C@H](CC)OC(C)=O)cc(=O)oc12 [MAMMEASIN A] | Active |
| CC(C)=CCc1c(O)c(C(=O)C(C)C)c(O)c2c(-c3ccccc3)cc(=O)oc12 [MESUOL] | Active |

System: not listed separately
Test: Cytotoxicity against mouse RAW264.7 cells assessed as cell viability at 10 uM after 18 hrs by MTT assay
Assay type: cell-based
Details: read-out: Activity
How it was run: as §1

| SMILES | viability at 18 h, 10 µM |
| --- | --- |
| CCCC(=O)c1c(O)c(CC=C(C)C)c2oc(=O)cc([C@@H](O)CC)c2c1O [KAYEASSAMIN E] | 42.8% |
| CCCC(=O)c1c(O)c(C/C=C(\C)CCC=C(C)C)c(O)c2c([C@H](CC)OC(C)=O)cc(=O)oc12 [MAMMEASIN A] | 24.1% |
| CCC(C)C(=O)c1c(O)c(C/C=C(\C)CCC=C(C)C)c(O)c2c([C@H](CC)OC(C)=O)cc(=O)oc12 (stereo partly drawn) [SURANGIN B] | 42.3% |
| CC(C)=CCc1c(O)c(C(=O)C(C)C)c(O)c2c(-c3ccccc3)cc(=O)oc12 [MESUOL] | 27.2% |

System: RAW264.7
Test: Antiinflammatory activity in mouse RAW264.7 cells assessed as inhibition of LPS-induced NO production incubated for 10 mins prior to LPS-challenge measured after 18 hrs by Griess method
Assay type: functional, cell-based
Details: not given
How it was run: as §3

| SMILES | IC50 |
| --- | --- |
| CCCC(=O)c1c(O)c(CC=C(C)C)c2oc(=O)cc([C@@H](O)CC)c2c1O [KAYEASSAMIN E] | 6.1 µM |
| CCC(C)C(=O)c1c(O)c(C/C=C(\C)CCC=C(C)C)c(O)c2c([C@H](CC)OC(C)=O)cc(=O)oc12 (stereo partly drawn) [SURANGIN B] | 5 µM |
| Oc1ccc(-c2nc(-c3ccncc3)c(-c3ccc(F)cc3)[nH]2)cc1 [SB-202190] | 16 µM |

Now those with a lower IC50, led by results:

| IC50 | SMILES |
| --- | --- |
| 1.8 µM | CCCC(=O)c1c(O)c(C/C=C(\C)CCC=C(C)C)c(O)c2c([C@H](CC)OC(C)=O)cc(=O)oc12 [MAMMEASIN A] |
| 1.3 µM | CC(C)=CCc1c(O)c(C(=O)C(C)C)c(O)c2c(-c3ccccc3)cc(=O)oc12 [MESUOL] |

— ChEMBL document CHEMBL2062365, “Suppressive effects of coumarins from Mammea siamensis on inducible nitric oxide synthase expression in RAW264.7 cells” (Bioorg Med Chem, 2012)
